ChEMBL document CHEMBL2417372, “Design, synthesis, and mechanism of action of 2-(3-hydroxy-5-methoxyphenyl)-6-pyrrolidinylquinolin-4-one as a potent anticancer lead” (Bioorg Med Chem Lett, 2013)
The source made the active and inactive calls. The rule behind the calls is not given here.

What was measured:
Tubulin (Homo sapiens) [1] = target: T1, Tubulin (Homo sapiens) (UniProt P68371+Q9H4B7+P0DPH7+P68366+Q13509+Q71U36+P04350+Q3ZCM7+P07437+P68363+Q9BQE3+Q6PEY2+Q13885+Q9BVA1+Q9BUF5); experiment: Inhibition of tubulin polymerization in human NCI-H522 cells assessed as alpha-tubulin accumulation in cytoskeletal fraction at 100 nM after 24 hrs by Western blot analysis; assay type: cell-based
Method in brief: (§1)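 NCI-H522 cells were exposed for 24 h to compound (10, 30 or 100 nM) or DMSO vehicle. They were then lysed 5 min at 37 °C in hypotonic buffer (1 mM MgCl2, 2 mM EGTA, 0.5% NP-40, protease inhibitors, 20 mM Tris-HCl pH 6.8) and centrifuged at 15,000 × g for 10 min at 25 °C. α- and β-tubulin were assessed in the cytoskeletal fraction.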

Tubulin (Homo sapiens) [2] = target: T1, Tubulin (Homo sapiens); experiment: Inhibition of tubulin polymerization in human NCI-H522 cells assessed as beta-tubulin accumulation in cytoskeletal fraction at 100 nM after 24 hrs by Western blot analysis; assay type: cell-based; method in brief: as §1
Tubulin (Sus scrofa) = Tubulin (Sus scrofa) (UniProt P02554+P02550); conditions: 1 uM
Tubulin (Sus scrofa), sequence (P02550 whole entry, looked up): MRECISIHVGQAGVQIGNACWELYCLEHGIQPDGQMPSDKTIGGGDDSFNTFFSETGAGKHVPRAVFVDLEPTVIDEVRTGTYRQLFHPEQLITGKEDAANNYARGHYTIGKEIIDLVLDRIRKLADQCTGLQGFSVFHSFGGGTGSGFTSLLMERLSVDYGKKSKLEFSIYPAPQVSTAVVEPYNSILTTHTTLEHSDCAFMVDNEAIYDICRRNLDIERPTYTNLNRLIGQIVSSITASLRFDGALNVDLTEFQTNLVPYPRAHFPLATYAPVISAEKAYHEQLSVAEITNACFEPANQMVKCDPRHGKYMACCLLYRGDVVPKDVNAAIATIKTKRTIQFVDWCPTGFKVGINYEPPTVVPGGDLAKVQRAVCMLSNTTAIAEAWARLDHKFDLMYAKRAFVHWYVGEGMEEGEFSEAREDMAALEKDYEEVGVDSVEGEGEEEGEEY
Tubulin (Sus scrofa), sequence (P02554 whole entry, looked up): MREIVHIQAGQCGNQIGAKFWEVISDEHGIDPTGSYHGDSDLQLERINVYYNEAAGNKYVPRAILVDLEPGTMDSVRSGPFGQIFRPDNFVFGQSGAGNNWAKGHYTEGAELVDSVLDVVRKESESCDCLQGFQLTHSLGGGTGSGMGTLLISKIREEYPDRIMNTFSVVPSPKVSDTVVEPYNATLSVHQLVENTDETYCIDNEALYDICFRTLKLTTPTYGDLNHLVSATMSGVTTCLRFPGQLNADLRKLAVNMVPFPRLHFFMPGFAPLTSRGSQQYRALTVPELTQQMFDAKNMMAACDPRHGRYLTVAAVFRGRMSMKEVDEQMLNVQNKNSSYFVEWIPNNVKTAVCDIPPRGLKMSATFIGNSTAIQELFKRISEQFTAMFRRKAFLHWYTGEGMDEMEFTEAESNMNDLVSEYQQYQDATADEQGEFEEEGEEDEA

HL-60 = experiment: Cytotoxicity against human HL60 cells after 48 hrs; assay type: functional, cell-based; conditions: HL-60, 48 h
Method in brief: (§2)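 MTT viability assay on log-phase cells at 37 °C, exposed to compound or DMSO vehicle for 48 h. MTT (1 mg/mL in PBS) was then added for 2 h, and absorbance was read at 570 nm with 630 nm correction. IC50 is the concentration giving 50% proliferation inhibition. Cells were cultured in 5% CO2: HL-60 in RPMI-1640 with 10% FBS; Hep3B in DMEM/F12 with 10% FBS; Detroit 551 in DMEM with 10% FBS.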

NCI-H460 = experiment: Cytotoxicity against human NCI-H460 cells after 48 hrs; assay type: functional, cell-based; conditions: NCI-H460, 48 h
[3] = Cytotoxicity against human Hep3B cells after 48 hrs; assay type: functional, cell-based, Hep 3B2; method in brief: as §2
Detroit 551 = experiment: Cytotoxicity against human Detroit 551 cells after 48 hrs; assay type: cell-based; conditions: Detroit 551, 48 h; method in brief: as §2

Question: For CC[C@]1(O)C[C@@H]2CN(CCc3c([nH]c4ccccc34)[C@@](C(=O)OC)(c3cc4c(cc3OC)N(C)[C@H]3[C@@](O)(C(=O)OC)[C@H](OC(C)=O)[C@]5(CC)C=CCN6CC[C@]43[C@@H]65)C2)C1, which inhibition (Tubulin (Homo sapiens) [1]) is on record?
Answer: The inhibition was “Active”.

Question: What about the inhibition (Tubulin (Homo sapiens) [2]) of the same compound?
Answer: Its inhibition is “Active”.

Question: And the inhibition (Tubulin (Sus scrofa))?
Answer: Its inhibition is “Active”.

Question: For COc1cccc(-c2cc(O)c3cc4c(cc3n2)OCO4)c1, which IC50 (HL-60) is on record?
Answer: The IC50 was 0.08 µM.

Question: And the IC50 (NCI-H460)?
Answer: The IC50 was 0.2 µM.

Question: What about the IC50 [3] of the same compound?
Answer: The IC50 was 0.08 µM.

Question: And the IC50 (Detroit 551)?
Answer: Its IC50 is 4.77 µM.

Question: For O=c1cc(-c2cc(O)cc(O)c2)[nH]c2cc3c(cc12)OCO3, which IC50 (HL-60) is on record?
Answer: Its IC50 is 8.71 µM.

Question: And the IC50 (NCI-H460)?
Answer: The IC50 was over 25 µM.

Question: What about the IC50 [3] of the same compound?
Answer: The IC50 was over 25 µM.

Question: What does the source list for COc1cc(O)cc(-c2cc(=O)c3cc(N4CCOCC4)ccc3[nH]2)c1?
Answer: IC50 (HL-60): 3.9 µM; IC50 (NCI-H460): > 100 µM; IC50 [3]: 6.03 µM; IC50 (Detroit 551): > 100 µM

Question: Which IC50 (HL-60) does the source give for O=c1cc(-c2ccccc2O)[nH]c2cc3c(cc12)OCO3 here?
Answer: The IC50 was 7.62 µM.

Question: What about the IC50 (NCI-H460) of the same compound?
Answer: Its IC50 is 19.1 µM.

Question: What about the IC50 [3] of the same compound?
Answer: The IC50 was 8.04 µM.

Question: What about the IC50 (Detroit 551) of the same compound?
Answer: Its IC50 is 48.9 µM.

Question: For COc1cc(O)cc(-c2cc(=O)c3cc(N(C)C)ccc3[nH]2)c1, which IC50 (HL-60) is on record?
Answer: The IC50 was 0.22 µM.

Question: What about the IC50 (NCI-H460) of the same compound?
Answer: Its IC50 is over 50 µM.

Question: And the IC50 [3]?
Answer: The IC50 was 6.15 µM.

Question: And the IC50 (Detroit 551)?
Answer: The IC50 was over 50 µM.

Question: Which IC50 (HL-60) does the source give for CCOc1cc(O)cc(-c2cc(=O)c3cc(N4CCCC4)ccc3[nH]2)c1 here?
Answer: The IC50 was 0.02 µM.

Question: What about the IC50 (NCI-H460) of the same compound?
Answer: The IC50 was 0.59 µM.

Question: And the IC50 [3]?
Answer: Its IC50 is 0.07 µM.

Question: What about the IC50 (Detroit 551) of the same compound?
Answer: Its IC50 is 13.2 µM.

Question: With CCOc1cc(O)cc(-c2cc(=O)c3cc4c(cc3[nH]2)OCO4)c1 as the compound, how does the IC50 (HL-60) read?
Answer: Its IC50 is 0.5 µM.

Question: And the IC50 (NCI-H460)?
Answer: The IC50 was over 25 µM.

Question: And the IC50 [3]?
Answer: Its IC50 is 25 µM.

Question: What does the source list for O=c1cc(-c2ccc(O)cc2)[nH]c2cc3c(cc12)OCO3?
Answer: IC50 (HL-60): 3.26 µM; IC50 (NCI-H460): > 100 µM; IC50 [3]: 22.3 µM; IC50 (Detroit 551): 41 µM

Question: With CC[C@]1(O)C[C@H]2CN(CCc3c([nH]c4ccccc34)[C@@](C(=O)OC)(c3cc4c(cc3OC)N(C=O)[C@H]3[C@@](O)(C(=O)OC)[C@H](OC(C)=O)[C@]5(CC)C=CCN6CC[C@]43[C@@H]65)C2)C1 as the compound, how does the inhibition (Tubulin (Homo sapiens) [1]) read?
Answer: Its inhibition is “Active”.

Question: And the inhibition (Tubulin (Homo sapiens) [2])?
Answer: The inhibition was “Active”.

Question: What about the inhibition (Tubulin (Sus scrofa)) of the same compound?
Answer: Its inhibition is “Active”.

Question: For COc1cc(O)cc(-c2cc(=O)c3cc4c(cc3[nH]2)OCO4)c1, which IC50 (HL-60) is on record?
Answer: Its IC50 is 0.5 µM.

Question: And the IC50 (NCI-H460)?
Answer: The IC50 was over 50 µM.

Question: And the IC50 [3]?
Answer: The IC50 was over 50 µM.

Question: And the IC50 (Detroit 551)?
Answer: The IC50 was over 50 µM.

Question: With Oc1cccc(-c2cc(O)c3cc4c(cc3n2)OCO4)c1 as the compound, how does the IC50 (HL-60) read?
Answer: Its IC50 is 0.25 µM.

Question: What about the IC50 (NCI-H460) of the same compound?
Answer: The IC50 was 17 µM.

Question: What about the IC50 [3] of the same compound?
Answer: Its IC50 is 1.05 µM.

Question: And the IC50 (Detroit 551)?
Answer: The IC50 was 21.8 µM.

Question: Which results are given for O=c1cc(-c2cc(O)cc(O)c2)[nH]c2ccc(N3CCCC3)cc12?
Answer: IC50 (HL-60): 0.34 µM; IC50 (NCI-H460): 13.9 µM; IC50 [3]: 1.58 µM; IC50 (Detroit 551): > 25 µM
